# The source made the active and inactive calls. The rule behind the calls is not given here.
# Columns and labels:
# [1] = Prodrug conversion in mouse plasma implanted with mouse 4T1 cells assessed as Tmax of docetaxel at 4 mg/kg,iv measured upto 72 hrs; type: ADME, organism-based; conditions: in vivo
# Cytochrome P450 2C8 = Cytochrome P450 2C8 (Homo sapiens, UniProt P10632); test: Inhibition of CYP2C8 in human liver microsomes using probe substrate in presence of NADPH; type: ADME, Microsome
# HT-29 = test: Antiproliferative activity against human HT-29 cells assessed inhibition of cell growth incubated for 72 hrs by SRB assay; type: functional, cell-based; conditions: HT-29, 72 h
# [2] = Clearance in female rat at 2 mg/kg,iv measured upto 24 hrs; type: ADME, organism-based; conditions: in vivo
# Summary of the method: (§1)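 Rats were given a single iv injection at 2, 4 or 8 mg/kg. Plasma parent drug and released docetaxel were followed over time. Cmax, Tmax, AUC, MRT, t1/2, CL and Vss were reported for males, females and all animals combined.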
# [3] = Toxicity in Beagle dog assessed as decrease in body temperature at 1 to 4 mg/kg,iv; type: organism-based, Canis lupus familiaris; conditions: in vivo, dose 1-4 mg/kg
# [4] = Cmax in female rat at 4 mg/kg,iv measured upto 24 hrs; type: ADME, organism-based; design: time < 24 hrs, dose 4 mg/kg, route iv; conditions: in vivo; summary of the method: as §1
# [5] = Drug distribution in rat liver at 4 mg/kg,iv measured by 0.25 hrs; type: ADME, organism-based; conditions: in vivo
# Summary of the method: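 Rats received 4 mg/kg iv. Parent drug and released docetaxel were assayed in tissues and plasma from the first sampling at 0.25 h to 24 h. The lower limit of quantitation was 200 ng/g.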
# [6] = Stability in monkey hepatocyte assessed as compound remaining at 3 uM incubated upto 120 mins; type: ADME, cell-based, Macaca mulatta; conditions: rhesus monkey, hepatocytes, 2 h
# [7] = Volume of distribution at steady state in female rat at 8 mg/kg,iv measured upto 24 hrs; type: ADME, organism-based; conditions: in vivo, read-out: Vdss
# [8] = Plasma protein binding in dog plasma incubated for 4 hrs; type: ADME, cell-free, Canis lupus familiaris; conditions: read-out: PPB (converted)
# [9] = Tmax in mouse plasma implanted with mouse 4T1 cells at 10 mg/kg,iv measured upto 72 hrs; type: ADME, organism-based
# 4T1 [10] = test: Antitumor activity against mouse 4T1 cells xenografted with BALB/c mouse assessed as decrease in tumor volume at 10 mg/kg,iv administrated once per week for 4 weeks; type: functional, organism-based
# Summary of the method: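 4T1 cells injected into the mammary fat pad of BALB/c mice; iv saline vehicle or 5, 10 or 20 mg/kg once weekly for 4 weeks; body weight, tumour volume, tumour weight, lung metastatic nodule count and metastasis score recorded; n = 10, mean ± SEM, ANOVA and Student's t test.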
# Cytochrome P450 2B6 = Cytochrome P450 2B6 (Homo sapiens, UniProt P20813); test: Inhibition of CYP2B6 in human liver microsomes using probe substrate at 0.1 to 100 uM in presence of NADPH; type: ADME, Microsome; conditions: dose 0.1-100 µM
# [11] = Toxicity in male Sprague-Dawley rat assessed as maximal non-toxic dose at iv administration; type: organism-based; conditions: in vivo, read-out: MNTD
# [12] = Chronic toxicity in female Beagle dog at 3 to 18 mg/kg,iv administered once per week for 30 days; type: organism-based, Canis lupus familiaris; conditions: in vivo, 720 h, dose 3-18 mg/kg, time 30 day
# Summary of the method: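 Long-term toxicity: rats given iv 2, 4 or 8 mg/kg and dogs 3, 6 or 18 mg/kg once weekly over 30 days; toxicokinetics recorded; highest non-severely toxic dose determined by sex.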
# Cytochrome P450 1A = Cytochrome P450 1A (Homo sapiens, UniProt P04798+P05177); test: Inhibition of CYP1A in human liver microsomes using probe substrate at 0.1 to 100 uM in presence of NADPH; type: ADME, Microsome; conditions: dose 0.1-100 µM
# MDA-MB-435 = test: Antiproliferative activity against human MDA-MB-435 cells assessed inhibition of cell growth incubated for 72 hrs by SRB assay; type: functional, cell-based; conditions: MDA-MB-435, 72 h
# [13] = Toxicity in female Sprague-Dawley rat assessed as maximal non-toxic dose at iv administration; type: organism-based; conditions: in vivo, read-out: MNTD
# [14] = Toxicity in Beagle dog assessed as effect on electrocardiogram index at 1 to 4 mg/kg,iv; type: organism-based, Canis lupus familiaris; conditions: in vivo, dose 1-4 mg/kg
# [15] = Cmax in male rat at 8 mg/kg,iv measured upto 24 hrs; type: ADME, organism-based; design: time < 24 hrs, dose 8 mg/kg, route iv; conditions: in vivo; summary of the method: as §1
# [16] = Stability in mouse plasma assessed as compound remaining at 40 uM incubated for 6 hrs; type: ADME, cell-free
# [17] = Drug metabolism in dog hepatocytes assessed as MDA-205 metabolite formation at 20 uM incubated for 180 mins; type: ADME, cell-based, Canis lupus familiaris, Hepatocyte; conditions: 3 h
# [18] = Cmax in Beagle dog at 1 mg/kg,iv measured upto 24 hrs; type: ADME, organism-based, Canis lupus familiaris; design: dose 1 mg/kg, time < 24 hrs, route iv; conditions: in vivo
# Summary of the method: (§2)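 Beagle dogs were given a single iv infusion at 1, 2 or 4 mg/kg. Plasma parent drug and released docetaxel were followed over time. Cmax, Tmax, AUC, MRT, t1/2, CL and Vss were reported by sex and for all dogs combined.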
# Cytochrome P450 2D6 = Cytochrome P450 2D6 (Homo sapiens, UniProt P10635); test: Inhibition of CYP2D6 in human liver microsomes using probe substrate at 0.1 to 100 uM in presence of NADPH; type: ADME, Microsome; conditions: dose 0.1-100 µM
# 4T1 [19] = test: Antitumor activity against mouse 4T1 cells implanted in BALB/c mouse assessed as decrease in serum MMP9 level at 10 mg/kg,iv administrated once per week for 4 weeks by ELISA; type: functional, organism-based
# Summary of the method: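 4T1 fat-pad model in BALB/c mice, iv 5–20 mg/kg once weekly for 4 weeks, with vehicle and naive groups; serum MMP9, TIMP-1, IL-6 and S100A9 measured by mouse ELISA kits.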
# [20] = Clearance in Beagle dog at 2 mg/kg,iv measured upto 24 hrs; type: ADME, organism-based, Canis lupus familiaris; conditions: in vivo; summary of the method: as §2
# 4T1 [21] = test: Antitumor activity against mouse 4T1 cells implanted in BALB/c mouse assessed as decrease in lung metastasis at 5.7 mg/kg,iv administrated once per week for 4 weeks in presence of compound 5b by H and E staining based assay; type: functional, organism-based
# Summary of the method: (§3)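 BALB/c mice bearing orthotopic mammary fat pad 4T1 tumors, dosed iv weekly for 4 weeks with saline vehicle as control. Lung sections stained with hematoxylin and eosin and examined by light microscopy at 40× for metastasis, inflammatory infiltration and alveolar wall thickening.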
# [22] = Toxicity in BALB/c mouse xenografted with human NCI-H1975 cells assessed as side effects at 5.7 mg/kg,iv administrated once per week for 3 weeks; type: organism-based; conditions: in vivo, 504 h
# Summary of the method: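 Nude BALB/c nu/nu mice received subcutaneous human tumour cells into the right flank. Dosing started at mean tumour volume of 100–120 mm3, iv once weekly for 3 weeks; the taxane arm was an equimolar control. Body weight and overt side effects were monitored. Mean ± SEM, n = 8.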
# [23] = Toxicity in BALB/c mouse injected with mouse 4T1 cells assessed as body weight loss at 5.7 mg/kg,iv in presence of compound 5b administrated once per week for 4 weeks; type: organism-based; conditions: in vivo, 672 h
# in vivo = conditions: mouse, tumor, iv, 5.7 mg/kg
# 4T1 [24] = test: Antitumor activity against mouse 4T1 cells xenografted with BALB/c mouse assessed as decrease in lung metastasis at 5.7 mg/kg,iv administrated once per week for 4 weeks; type: functional, organism-based
# Summary of the method: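 4T1 cells injected into mammary fat pads of BALB/c mice. Dosing iv once per week for 4 weeks, saline vehicle; single-agent arms were given alone or with the peptide component (5b or 6). Endpoints were body weight, tumour volume, tumour weight, lung metastatic nodule count and lung metastasis score. Mean ± SEM, n = 10; ANOVA and Student's t test.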
# 4T1 [25] = test: Antitumor activity against mouse 4T1 cells implanted in BALB/c mouse assessed as decrease in lung injury at 5.7 mg/kg,iv administrated once per week for 4 weeks by H and E staining based assay; type: functional, organism-based; summary of the method: as §3
# Sequence of Cytochrome P450 2B6 (P20813 whole entry): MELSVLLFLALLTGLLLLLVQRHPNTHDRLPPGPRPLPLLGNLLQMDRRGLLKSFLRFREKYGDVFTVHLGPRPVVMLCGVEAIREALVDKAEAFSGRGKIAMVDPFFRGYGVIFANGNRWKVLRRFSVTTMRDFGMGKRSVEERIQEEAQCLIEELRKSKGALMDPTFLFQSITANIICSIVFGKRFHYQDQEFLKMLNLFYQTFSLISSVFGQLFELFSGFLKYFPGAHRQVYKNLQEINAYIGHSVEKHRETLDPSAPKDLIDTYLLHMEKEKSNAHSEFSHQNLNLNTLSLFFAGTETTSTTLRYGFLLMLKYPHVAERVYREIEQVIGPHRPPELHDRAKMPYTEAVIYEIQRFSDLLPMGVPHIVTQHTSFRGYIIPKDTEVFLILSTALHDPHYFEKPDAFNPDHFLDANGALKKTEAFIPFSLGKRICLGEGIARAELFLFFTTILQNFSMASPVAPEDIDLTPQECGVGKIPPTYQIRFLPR
# Sequence of Cytochrome P450 2C8 (P10632 whole entry): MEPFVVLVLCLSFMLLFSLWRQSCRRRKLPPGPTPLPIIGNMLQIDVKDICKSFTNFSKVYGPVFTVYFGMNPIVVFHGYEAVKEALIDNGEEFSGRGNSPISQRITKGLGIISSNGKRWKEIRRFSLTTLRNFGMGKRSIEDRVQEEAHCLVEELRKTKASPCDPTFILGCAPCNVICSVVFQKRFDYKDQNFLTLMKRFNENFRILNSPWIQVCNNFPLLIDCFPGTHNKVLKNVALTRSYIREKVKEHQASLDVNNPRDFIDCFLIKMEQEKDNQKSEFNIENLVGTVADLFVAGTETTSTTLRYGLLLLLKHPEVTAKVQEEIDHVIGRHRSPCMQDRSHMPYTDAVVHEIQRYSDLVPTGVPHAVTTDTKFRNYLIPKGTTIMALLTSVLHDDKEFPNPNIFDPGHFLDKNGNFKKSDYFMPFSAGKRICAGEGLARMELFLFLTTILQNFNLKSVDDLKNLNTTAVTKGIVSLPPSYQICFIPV
# Sequence of Cytochrome P450 2D6 (P10635 whole entry): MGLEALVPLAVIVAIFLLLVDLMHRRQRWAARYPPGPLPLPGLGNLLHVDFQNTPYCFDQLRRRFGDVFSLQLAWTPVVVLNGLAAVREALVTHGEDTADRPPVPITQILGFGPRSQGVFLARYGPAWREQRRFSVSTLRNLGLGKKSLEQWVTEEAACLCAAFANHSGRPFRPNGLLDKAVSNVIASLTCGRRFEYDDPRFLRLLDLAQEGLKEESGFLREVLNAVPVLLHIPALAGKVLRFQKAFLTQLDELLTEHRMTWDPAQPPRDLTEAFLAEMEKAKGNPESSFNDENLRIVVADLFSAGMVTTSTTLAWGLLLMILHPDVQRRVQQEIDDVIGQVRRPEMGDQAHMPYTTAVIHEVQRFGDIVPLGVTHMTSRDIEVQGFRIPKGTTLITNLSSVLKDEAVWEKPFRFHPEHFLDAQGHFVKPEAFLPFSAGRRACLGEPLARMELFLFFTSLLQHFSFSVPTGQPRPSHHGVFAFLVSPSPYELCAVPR
compound,measurement,setting,value
CC(=O)O[C@@]12CO[C@@H]1C[C@H](O)[C@@]1(C)C(=O)[C@H](O)C3=C(C)[C@@H](OC(=O)[C@H](OC(=O)CCC(=O)NCCCC[C@H](NC(=O)CC[C@@H](NC(=O)[C@H](C)NC(=O)/C=C/c4ccc(F)cc4Cl)C(N)=O)C(=O)O)[C@@H](NC(=O)OC(C)(C)C)c4ccccc4)C[C@@](O)([C@@H](OC(=O)c4ccccc4)[C@H]21)C3(C)C,Tmax,[1],1.8 min
same,IC50,Cytochrome P450 2C8,9970 nM
same,IC50,HT-29,16.3 nM
same,clearance,[2],7.73 mL/min/kg
same,Activity,[3],Toxic
same,Cmax,[4],30500 ng/mL
same,Drug uptake,[5],Active
same,Stability,[6],Stable
same,Vd,[7],0.095 L/kg
same,fraction unbound at 4 h,[8],0.003
same,Tmax,[9],1.8 min
same,Activity,4T1 [10],Active
same,inhibition (INH),Cytochrome P450 2B6,Not Active
same,NOAEL,[11],4 mg/kg
same,Activity,[12],Non-Toxic
same,inhibition (INH),Cytochrome P450 1A,Not Active
same,IC50,MDA-MB-435,16.3 nM
same,NOAEL,[13],2 mg/kg
same,Activity,[14],Non-Toxic
same,Cmax,[15],61900 ng/mL
same,Stability,[16],Stable
same,Drug metabolism,[17],Metabolite_Detected
same,Cmax,[18],3880 ng/mL
same,inhibition (INH),Cytochrome P450 2D6,Not Active
same,Activity,4T1 [19],Active
same,clearance,[20],6.08 mL/min/kg
CC(=O)O[C@@]12CO[C@@H]1C[C@H](O)[C@@]1(C)C(=O)[C@H](O)C3=C(C)[C@@H](OC(=O)[C@H](O)[C@@H](NC(=O)OC(C)(C)C)c4ccccc4)C[C@@](O)([C@@H](OC(=O)c4ccccc4)[C@H]21)C3(C)C [DOCETAXEL ANHYDROUS],Activity,4T1 [21],Active
same,Activity,[22],Non-Toxic
same,Activity,[23],Non-Toxic
same,AUC(0-t) at 72 h,in vivo,27 µM·h
same,Activity,4T1 [24],Active
same,Activity,4T1 [25],Active

# Source: ChEMBL document CHEMBL5252546, “Salutaxel, a Conjugate of Docetaxel and a Muramyl Dipeptide (MDP) Analogue, Acts as Multifunctional Prodrug That Inhibits Tumor Growth and Metastasis” (J Med Chem, 2018)
